ChEMBL document CHEMBL4396895, “Identification and Optimization of Novel Cathepsin C Inhibitors Derived from EGFR Inhibitors” (J Med Chem, 2019)
pIC50: −log10 of the molar value. Calls of active or inactive are those of the source. The calls are words filed in the database; no cut-off is given here.

How the values were obtained:
Mus musculus [1] = test: Protection against C57BL/6 mouse model of caerulein-induced acute pancreatitis at 20 mg/kg, po pretreated twice daily for 6 days followed by caerulein-challenge at 1 hr interval for 8 hrs and measured 1 hr post-last caerulein-challenge by H and E staining-based histological analysis
[2] = Half life in C57BL/6 mouse at 10 mg/kg, ip by LC-MS/MS analysis; format: ADME, organism-based; details: in vivo
Outline: (§1)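 Male C57BL/6 mice (n = 3) were dosed with a single IV dose of 2 mg/kg or an IP or PO dose of 10 mg/kg. Vehicle: 0.5% Methocel and 0.1% Tween-80 in citrate buffer, pH 3. Blood was drawn by eye puncture at several time points and analysed by LC-MS/MS. Parameters came from noncompartmental analysis of individual animals and are reported as means.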

Mus musculus [3] = test: In vivo inhibition of CatC in po dosed C57BL/6 mouse bone marrow assessed as reduction in neutrophil elastase activation administered twice daily for 6 days using methoxysuccinyl-Ala-Ala-Pro-Val-AMC as substrate measured up to 90 mins by fluorescence assay; format: functional, organism-based
Outline: (§2)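 C57BL/6 mice (20−25 g; n = 10 per group) received oral doses twice daily at 6.7, 20 or 60 mg/kg for 6 days. The vehicle group got 0.5% Methocel and 0.1% Tween-80 in 100 mM citrate buffer, pH 3. Blood was drawn by eye puncture 14 h after the last dose. Bone marrow was flushed from femurs and tibias with ice-cold RPMI 1640. Cells were lysed in 50 mM Tris pH 7.4, 750 mM NaCl, 1% Triton X-100, sonicated on ice and stored at −80 °C. Lysates were diluted by protein content, with blood diluted 5-fold more than marrow. Kinetics were followed for up to 90 min. Results are % of the vehicle mean.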

Mus musculus [4] = test: In vivo inhibition of CatC in po dosed C57BL/6 mouse bone marrow assessed as reduction in CatG activation administered twice daily for 6 days using N-succinyl-Ala-Ala-Pro-Phe-pNA as substrate measured up to 90 mins by fluorescence assay; format: functional, organism-based
Outline: as §2

Mus musculus [5] = test: In vivo inhibition of CatC in po dosed C57BL/6 mouse blood assessed as reduction in neutrophil elastase activation administered twice daily for 6 days using methoxysuccinyl-Ala-Ala-Pro-Val-AMC as substrate measured up to 90 mins by fluorescence assay; format: functional, organism-based
Outline: as §2

[6] = AUC infinity in C57BL/6 mouse at 2 mg/kg, iv by LC-MS/MS analysis; format: ADME, organism-based; set-up: dose 2 mg/kg, time infinity, route intravenous; details: in vivo
Outline: as §1

Dipeptidyl peptidase 1 = Dipeptidyl peptidase 1 (Homo sapiens, UniProt P53634); test: Inhibition of cathepsin C in human U937 cells using H-Gly-Phe-AFC as substrate preincubated for 4 hrs followed by substrate addition and measured after 60 mins; format: cell-based
Outline: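 THP1 or U937 cells, grown in RPMI 1640 with 10% FBS, were seeded at 1.0 × 10^6/mL. They were preincubated with threefold serial dilutions of compound for 4 h at 37 °C. H-Gly-Phe-AFC was then added from a 100 μM solution and fluorescence was read after 60 min at 37 °C. Values are means of at least two experiments.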

Mus musculus [7] = test: In vivo inhibition of CatC in po dosed C57BL/6 mouse blood assessed as reduction in proteinase 3 activation administered twice daily for 6 days using aminobenzoyl-Val-Ala-Asp-Cys-Ala-Asp-Gln-ethylenediamine 2,4-dinitrophenyl as substrate measured up to 90 mins by fluorescence assay; format: functional, organism-based
Outline: as §2

[8] = Intrinsic clearance in mouse liver microsomes assessed per mg protein measured after 60 mins in presence of NADPH by LC-MS/MS analysis; format: ADME, Microsome; details: read-out: CLH
[9] = Half life in C57BL/6 mouse at 10 mg/kg, po by LC-MS/MS analysis; format: ADME, organism-based; details: in vivo
Outline: as §1

[10] = Cmax in C57BL/6 mouse at 10 mg/kg, po by LC-MS/MS analysis; format: ADME, organism-based; set-up: dose 10 mg/kg, route oral; details: in vivo
Outline: as §1

[11] = Tmax in C57BL/6 mouse at 10 mg/kg, po by LC-MS/MS analysis; format: ADME, organism-based; details: in vivo
Outline: as §1

Cathepsin S = Cathepsin S (Homo sapiens, UniProt P25774); test: Inhibition of recombinant human C-terminal polyhistidine-tagged cathepsin S (Met1 to Ile331 residues) expressed in HEK293 cells using MCA-Arg-Pro-Lys-Pro-Val-Glu-NVAL-Trp-Arg-Lys(DNP)-NH2 as substrate preincubated for 30 mins followed by substrate addition and measured after 30 mins
Outline: (§3)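 Recombinant human cathepsin was preincubated with compound for 30 min at RT, then reacted with substrate for 30 min. CatB and CatL were read with Z-Leu-Arg-AMC (Ex 380/Em 460 nm). CatS was read with MCA-Arg-Pro-Lys-Pro-Val-Glu-Nva-Trp-Arg-Lys(DNP)-NH2 (Ex 320/Em 405 nm). E-64 served as inhibitor control.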

Cathepsin B = Cathepsin B (Homo sapiens, UniProt P07858); test: Inhibition of recombinant human C-terminal polyhistidine-tagged cathepsin B (Arg18 to Ile339 residues) expressed in HEK293 cells using Z-Leu-Arg-AMC as substrate preincubated for 30 mins followed by substrate addition and measured after 30 mins
Outline: as §3

Mus musculus [12] = test: Protection against C57BL/6 mouse model of caerulein-induced acute pancreatitis assessed as reduction in CatC activity at 20 mg/kg, po pretreated twice daily for 6 days followed by caerulein-challenge at 1 hr interval for 8 hrs and measured 1 hr post-last caerulein-challenge
[13] = Cmax in C57BL/6 mouse at 10 mg/kg, ip by LC-MS/MS analysis; format: ADME, organism-based; set-up: dose 10 mg/kg, route intraperitoneal; details: in vivo
Outline: as §1

[14] = Intrinsic clearance in human liver microsomes assessed per mg protein measured after 60 mins in presence of NADPH by LC-MS/MS analysis; format: ADME, Microsome; details: read-out: CLH
Procathepsin L = Procathepsin L (Homo sapiens, UniProt P07711); test: Inhibition of recombinant human C-terminal His6-tagged cathepsin L (Glu113 to Val333 and Ala114 to Val333 residues) expressed in mouse myeloma cells using Z-Leu-Arg-AMC as substrate preincubated for 30 mins followed by substrate addition and measured after 30 mins
Outline: as §3

Mus musculus [15] = test: In vivo inhibition of CatC in po dosed C57BL/6 mouse bone marrow assessed as reduction in proteinase 3 activation administered twice daily for 6 days using aminobenzoyl-Val-Ala-Asp-Cys-Ala-Asp-Gln-ethylenediamine 2,4-dinitrophenyl as substrate measured up to 90 mins by fluorescence assay; format: functional, organism-based
Outline: as §2

Cytochrome P450 2D6 = Cytochrome P450 2D6 (Homo sapiens, UniProt P10635); test: Inhibition of CYP2D6 (unknown origin); format: ADME
Outline: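 Tested against recombinant human cytochrome P450 isoforms 1A2, 2D6, 3A4, 2C9 and 2C19.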

Dipeptidyl peptidase 1, sequence (P53634 25-134 limits assumed): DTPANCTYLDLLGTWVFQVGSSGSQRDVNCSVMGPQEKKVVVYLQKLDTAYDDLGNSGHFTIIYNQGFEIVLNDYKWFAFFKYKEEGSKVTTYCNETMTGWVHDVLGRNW
Dipeptidyl peptidase 1, sequence (P53634 231-394 limits assumed): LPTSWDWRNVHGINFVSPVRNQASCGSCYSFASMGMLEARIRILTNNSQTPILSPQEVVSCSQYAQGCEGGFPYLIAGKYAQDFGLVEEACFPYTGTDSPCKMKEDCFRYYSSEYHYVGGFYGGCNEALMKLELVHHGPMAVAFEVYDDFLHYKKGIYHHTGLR
Dipeptidyl peptidase 1, sequence (P53634 395-463 limits assumed): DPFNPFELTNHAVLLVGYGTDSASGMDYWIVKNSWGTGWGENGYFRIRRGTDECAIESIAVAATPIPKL
Cathepsin S, sequence (P25774 whole entry): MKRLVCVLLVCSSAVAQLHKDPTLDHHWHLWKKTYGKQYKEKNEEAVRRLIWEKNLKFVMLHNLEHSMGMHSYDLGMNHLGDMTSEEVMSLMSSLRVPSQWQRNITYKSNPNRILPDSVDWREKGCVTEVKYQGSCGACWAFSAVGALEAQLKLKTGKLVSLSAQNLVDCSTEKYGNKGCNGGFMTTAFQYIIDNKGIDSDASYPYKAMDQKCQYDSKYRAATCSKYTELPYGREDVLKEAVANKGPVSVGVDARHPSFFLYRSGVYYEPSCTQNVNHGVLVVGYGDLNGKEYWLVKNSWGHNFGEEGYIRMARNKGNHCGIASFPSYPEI
Cytochrome P450 2D6, sequence (P10635 whole entry, canonical isoform): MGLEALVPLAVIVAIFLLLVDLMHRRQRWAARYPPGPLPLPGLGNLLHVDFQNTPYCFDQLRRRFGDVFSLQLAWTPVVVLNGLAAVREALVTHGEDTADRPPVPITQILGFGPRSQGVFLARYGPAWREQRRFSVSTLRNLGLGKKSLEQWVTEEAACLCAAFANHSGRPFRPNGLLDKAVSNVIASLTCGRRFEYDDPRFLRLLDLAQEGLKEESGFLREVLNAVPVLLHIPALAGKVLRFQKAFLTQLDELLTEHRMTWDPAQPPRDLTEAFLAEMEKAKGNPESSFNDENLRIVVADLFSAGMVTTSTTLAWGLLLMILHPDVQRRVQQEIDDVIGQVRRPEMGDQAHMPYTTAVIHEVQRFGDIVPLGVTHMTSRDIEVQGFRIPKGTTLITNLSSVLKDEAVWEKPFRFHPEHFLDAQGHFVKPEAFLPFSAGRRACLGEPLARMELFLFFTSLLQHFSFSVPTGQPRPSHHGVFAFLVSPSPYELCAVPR
Procathepsin L, sequence (P07711 whole entry): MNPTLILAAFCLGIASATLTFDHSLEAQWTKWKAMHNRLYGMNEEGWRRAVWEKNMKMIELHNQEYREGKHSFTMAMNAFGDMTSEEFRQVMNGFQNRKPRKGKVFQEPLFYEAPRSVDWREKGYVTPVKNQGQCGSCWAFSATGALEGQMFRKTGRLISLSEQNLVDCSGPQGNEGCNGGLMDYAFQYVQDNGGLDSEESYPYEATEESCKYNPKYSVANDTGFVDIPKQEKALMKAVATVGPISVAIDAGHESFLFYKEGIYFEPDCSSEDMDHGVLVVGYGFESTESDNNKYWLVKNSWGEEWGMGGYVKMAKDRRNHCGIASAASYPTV

With `C=CC(=O)Nc1cc(Oc2nc(Nc3ccc(N4CCN(C)CC4)cc3OC)ccc2N2CCCCC2)ccc1C` the Activity (Mus musculus [1]) was “Active”, the half-life [2] was 1.19 h and the inhibition (Mus musculus [3]) was “Dose-dependent effect”. The inhibition (Mus musculus [4]) was “Dose-dependent effect”, the inhibition (Mus musculus [5]) was “Dose-dependent effect” and the AUC(0-inf) [6] was 1220 ng·h/mL. For the same molecule, the pIC50 (Dipeptidyl peptidase 1) was 8.47, the inhibition (Dipeptidyl peptidase 1) was “Dose-dependent effect” and the inhibition (Mus musculus [7]) was “Dose-dependent effect”. The microsomal CLint [8] was 10.8 µL/min/mg, the half-life [9] was 3.06 h and the Cmax [10] was 184 ng/mL. For the same molecule, the Tmax [11] was 0.5 h, the pIC50 (Cathepsin S) was < 5.00 and the pIC50 (Cathepsin B) was 5.00 to 5.52. For the same molecule, the Activity (Mus musculus [12]) was “Active”, the Cmax [13] was 766 ng/mL and the microsomal CLint [14] was 1.8 µL/min/mg. The pIC50 (Procathepsin L) was 5.00 to 5.52, the inhibition (Mus musculus [15]) was “Dose-dependent effect” and the pIC50 (Cytochrome P450 2D6) was < 5.00.
